Experimental data reported in ChEMBL document CHEMBL1153229, “The first synthetic agonists of FFA2: Discovery and SAR of phenylacetamides as allosteric modulators” (Bioorg Med Chem Lett, 2010).
Calls of active or inactive are those of the source. The calls are words filed in the database; no cut-off is given here.

Columns and labels:
Rattus norvegicus = assay: AUC in Sprague-Dawley rat at 0.5 mg/kg, iv; type: ADME, organism-based, Plasma; parameters: dose 0.5 mg/kg, route intravenous; conditions: in vivo
Outline: (§1)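 Male Sprague-Dawley rats dosed 0.5 mg/kg iv.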

[1] = Volume of distribution at steady state in Sprague-Dawley rat at 0.5 mg/kg, iv; type: ADME, organism-based; parameters: dose 0.5 mg/kg, route intravenous; conditions: in vivo, read-out: Vdss; outline: as §1
[2] = molecular target: T1, Free fatty acid receptor 2 (Mus musculus) (UniProt Q8VCK6); assay: Agonist activity at mouse FFA2 receptor expressed in CHO cells assessed as inhibition of forskolin-induced cAMP production; type: functional, cell-based
T1 sequence (whole entry): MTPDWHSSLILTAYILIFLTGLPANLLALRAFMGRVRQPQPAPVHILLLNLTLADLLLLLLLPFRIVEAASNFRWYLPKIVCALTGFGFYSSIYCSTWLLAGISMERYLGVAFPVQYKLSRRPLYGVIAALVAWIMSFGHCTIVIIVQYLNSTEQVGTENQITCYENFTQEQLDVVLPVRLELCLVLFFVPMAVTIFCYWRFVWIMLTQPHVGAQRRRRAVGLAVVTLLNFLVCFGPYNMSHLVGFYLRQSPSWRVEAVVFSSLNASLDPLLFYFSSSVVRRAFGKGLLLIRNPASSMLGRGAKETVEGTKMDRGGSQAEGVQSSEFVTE
Outline: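 Suspended cells, 10,000 per well, in Hank's balanced salt solution with 25 mM HEPES and 0.01% (w/v) BSA. Stimulated with forskolin (5 μM final) plus serially diluted test ligands, room temperature for 30 min. Antibody and lysis reagents then added, followed by overnight dark incubation with detection solution. Luminescence read (RLU). Efficacy expressed relative to acetate. Means of four experiments.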

[3] = molecular target: Free fatty acid receptor 1 (Homo sapiens) (UniProt O14842); assay: Agonist activity at FFA1 receptor up to 30 uM; type: functional
Sequence of Free fatty acid receptor 1 (Homo sapiens) (O14842 whole entry): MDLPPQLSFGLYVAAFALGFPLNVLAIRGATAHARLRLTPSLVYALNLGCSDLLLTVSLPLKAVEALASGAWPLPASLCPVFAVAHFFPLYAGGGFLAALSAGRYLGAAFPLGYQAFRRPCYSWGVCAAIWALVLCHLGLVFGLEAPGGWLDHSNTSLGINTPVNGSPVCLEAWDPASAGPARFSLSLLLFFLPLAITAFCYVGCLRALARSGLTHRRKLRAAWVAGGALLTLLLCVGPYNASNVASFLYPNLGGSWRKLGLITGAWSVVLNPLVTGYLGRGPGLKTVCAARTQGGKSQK

[4] = molecular target: T2, Free fatty acid receptor 3 (Homo sapiens) (UniProt O14843); assay: Agonist activity at FFA3 receptor up to 30 uM; type: functional
T2 sequence (whole entry): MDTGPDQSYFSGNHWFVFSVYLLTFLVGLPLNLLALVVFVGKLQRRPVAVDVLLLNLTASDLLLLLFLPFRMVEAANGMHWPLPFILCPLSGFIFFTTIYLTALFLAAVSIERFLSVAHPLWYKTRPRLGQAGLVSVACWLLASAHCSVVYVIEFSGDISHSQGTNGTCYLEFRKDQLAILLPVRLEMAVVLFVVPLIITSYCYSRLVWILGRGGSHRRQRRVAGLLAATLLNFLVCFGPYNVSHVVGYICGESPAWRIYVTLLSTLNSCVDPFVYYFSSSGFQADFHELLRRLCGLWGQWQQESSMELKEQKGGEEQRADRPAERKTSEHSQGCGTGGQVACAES

AUC (Rattus norvegicus): 194 ng·h/mL
Vd [1]: 9.8 L/kg
Activity [2]: 0.7 µM
Activity [3]: inactive
Activity [4]: inactive
SMILES: CC(C)[C@H](C(=O)Nc1ncc(F)s1)c1ccc(Cl)cc1
